Measurements published in ChEMBL document CHEMBL4017537, “Discovery of a Potent and Specific M. tuberculosis Leucyl-tRNA Synthetase Inhibitor: (S)-3-(Aminomethyl)-4-chloro-7-(2-hydroxyethoxy)benzo[c][1,2]oxaborol-1(3H)-ol (GSK656)” (J Med Chem, 2017).
pEC50, pIC50: −log10 of the molar value.

What was measured:
[1] = tested on: Mycobacterium tuberculosis; assay: Antimicrobial activity against Mycobacterium tuberculosis H37Rv infected in C57BL/6J mouse assessed as bacterial load in lungs at 100 mg/kg qd administered for 8 consecutive weeks starting from 6 weeks post infection measured 24 hrs post last dose (reference value: 6.4 +/- 0.3 log10CFU); format: functional
Summary of the method: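 C57BL/6J mice infected intratracheally with ~10² CFU M. tuberculosis H37Rv. Dosed QD, 7 days/week, for 8 weeks starting 6 weeks post-infection; killed ≥24 h after last dose. Lung homogenates plated on 7H11/10% OADC for 21 days at 37 °C. n = 3 per dose group, 7 for controls; mean (SD); ANOVA with Dunnett's test versus 14-week untreated.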

[2] = AUC (0 to infinity) in CD-1 mouse at 5 mg/kg, iv after 24 hrs by LC-MS/MS analysis; format: ADME, organism-based; set-up: dose 5 mg/kg, route intravenous, time infinity; details: in vivo
[3] = Volume of distribution at steady state in CD-1 mouse at 5 mg/kg, iv after 24 hrs by LC-MS/MS analysis; format: ADME, organism-based; details: in vivo, read-out: Vdss
[4] = tested on: HepG2; assay: Cytotoxicity against human HepG2 cells assessed as reduction in cell viability after 48 hrs by CellTiter-Glo assay; format: cell-based; details: HepG2, 48 h
Summary of the method: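 HepG2 cells seeded at 10 000/well in EMEM with 5% FCS and 2 mM glutamine. After 24 h, ten 1:2 serial compound dilutions (0.5% DMSO final) added in duplicate for 48 h. Read-out by CellTiter-Glo luminescence per table footnote; the method text also describes resazurin fluorescence (ex 515/em 590 nm). Sigmoidal variable-slope fit.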

[5] = AUC (0 to 24 hrs) in CD-1 mouse at 5 mg/kg administered via oral gavage by LC-MS/MS analysis; format: ADME, organism-based; set-up: time < 24 hr, dose 5 mg/kg, route oral; details: in vivo
[6] = tested on: Mycobacterium tuberculosis; assay: Antimicrobial activity against Mycobacterium tuberculosis H37Rv infected in C57BL/6J mouse assessed as 2 log reduction in bacterial load in lungs administered qd for 8 consecutive days starting on day 1 post infection measured 24 hrs post last dose; format: functional
[7] = Oral bioavailability in CD-1 mouse at 5 mg/kg administered via gavage after 24 hrs by LC-MS/MS analysis; format: ADME, organism-based; details: in vivo
[8] = target: T1, Leucine--tRNA ligase, cytoplasmic (Homo sapiens, UniProt Q9P2J5); assay: Inhibition of cytoplasmic LeuRS in human HepG2 cells assessed as reduction in protein synthesis preincubated for 48 hrs followed by L-[14C]leucine addition measured after 3 hrs by liquid scintillation counting analysis; format: cell-based
T1 sequence (Q9P2J5 whole entry): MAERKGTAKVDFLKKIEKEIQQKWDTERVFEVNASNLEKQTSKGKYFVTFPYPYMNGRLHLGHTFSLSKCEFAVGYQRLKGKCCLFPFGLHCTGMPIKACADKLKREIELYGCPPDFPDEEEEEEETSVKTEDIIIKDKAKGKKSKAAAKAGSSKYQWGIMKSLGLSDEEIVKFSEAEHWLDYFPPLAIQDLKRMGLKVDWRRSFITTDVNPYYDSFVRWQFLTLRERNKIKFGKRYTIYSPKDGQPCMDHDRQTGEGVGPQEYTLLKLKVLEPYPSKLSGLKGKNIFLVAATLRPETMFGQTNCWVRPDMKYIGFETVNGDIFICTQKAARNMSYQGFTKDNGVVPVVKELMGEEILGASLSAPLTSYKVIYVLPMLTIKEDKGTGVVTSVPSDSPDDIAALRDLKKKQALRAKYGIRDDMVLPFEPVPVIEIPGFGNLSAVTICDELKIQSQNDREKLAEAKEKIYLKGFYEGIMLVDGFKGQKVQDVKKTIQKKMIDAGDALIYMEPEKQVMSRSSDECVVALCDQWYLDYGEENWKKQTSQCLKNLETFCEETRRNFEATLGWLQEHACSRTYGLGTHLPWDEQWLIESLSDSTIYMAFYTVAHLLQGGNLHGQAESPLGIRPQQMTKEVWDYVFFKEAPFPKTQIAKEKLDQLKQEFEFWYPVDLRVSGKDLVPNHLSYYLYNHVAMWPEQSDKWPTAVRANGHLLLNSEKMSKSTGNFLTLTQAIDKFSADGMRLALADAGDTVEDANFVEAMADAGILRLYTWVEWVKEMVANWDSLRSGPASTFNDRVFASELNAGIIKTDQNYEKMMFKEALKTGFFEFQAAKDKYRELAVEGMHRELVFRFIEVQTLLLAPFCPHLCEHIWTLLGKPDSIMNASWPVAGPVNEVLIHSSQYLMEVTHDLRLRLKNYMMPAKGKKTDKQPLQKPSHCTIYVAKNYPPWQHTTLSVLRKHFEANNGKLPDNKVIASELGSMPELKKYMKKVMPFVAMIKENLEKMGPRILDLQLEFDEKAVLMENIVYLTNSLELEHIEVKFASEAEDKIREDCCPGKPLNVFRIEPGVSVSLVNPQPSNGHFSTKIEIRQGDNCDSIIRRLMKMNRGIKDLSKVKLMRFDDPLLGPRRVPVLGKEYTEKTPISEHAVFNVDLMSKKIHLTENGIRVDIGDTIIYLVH
Summary of the method: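 HepG2 cells in DMEM/10% FCS, 3000 cells/well, exposed to compound dilutions (0.5% DMSO final) for 48 h at 37 °C. Medium then replaced with fresh medium containing 0.5 μCi L-[14C]leucine and the same compound levels for 3 h. Cells trypsinised, precipitated in ice-cold 20% TCA, filtered, washed, scintillation counted; curve-fit EC50; mean of at least duplicates.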

[9] = Cmax in CD-1 mouse at 5 mg/kg administered via oral gavage after 24 hrs by LC-MS/MS analysis; format: ADME, organism-based; set-up: dose 5 mg/kg, route oral; details: in vivo
[10] = tested on: Mycobacterium tuberculosis; assay: Antimicrobial activity against Mycobacterium tuberculosis H37Rv; format: functional
[11] = Tmax in CD-1 mouse at 5 mg/kg administered via oral gavage after 24 hrs by LC-MS/MS analysis; format: ADME, organism-based; details: in vivo
[12] = tested on: cytoplasmic LeuRS; assay: Selectivity index, ratio of EC50 for inhibition of cytoplasmic LeuRS in HepG2 cells assessed as reduction in protein synthesis to MIC for Mycobacterium tuberculosis H37Rv; format: toxicity, cell-based; details: human, read-out: Selectivity Index
Summary of the method: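 Ratio of HepG2 protein-synthesis EC50 to MIC against M. tuberculosis H37Rv.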

[13] = tested on: Mus musculus; assay: Dose normalized AUC (0 to infinity) in CD-1 mouse at 5 mg/kg, iv after 24 hrs by LC-MS/MS analysis; format: ADME, organism-based; details: in vivo
[14] = target: T2, Leucine--tRNA ligase, mitochondrial (Homo sapiens, UniProt Q15031); assay: Inhibition of human N-terminal 6His-tagged mitochondrial LeuRS expressed in Escherichia coli BL21(DE3) assessed as L-[14C]leucine incorporation in to Escherichia coli tRNA after 20 mins by liquid scintillation counting analysis
T2 sequence (Q15031 whole entry): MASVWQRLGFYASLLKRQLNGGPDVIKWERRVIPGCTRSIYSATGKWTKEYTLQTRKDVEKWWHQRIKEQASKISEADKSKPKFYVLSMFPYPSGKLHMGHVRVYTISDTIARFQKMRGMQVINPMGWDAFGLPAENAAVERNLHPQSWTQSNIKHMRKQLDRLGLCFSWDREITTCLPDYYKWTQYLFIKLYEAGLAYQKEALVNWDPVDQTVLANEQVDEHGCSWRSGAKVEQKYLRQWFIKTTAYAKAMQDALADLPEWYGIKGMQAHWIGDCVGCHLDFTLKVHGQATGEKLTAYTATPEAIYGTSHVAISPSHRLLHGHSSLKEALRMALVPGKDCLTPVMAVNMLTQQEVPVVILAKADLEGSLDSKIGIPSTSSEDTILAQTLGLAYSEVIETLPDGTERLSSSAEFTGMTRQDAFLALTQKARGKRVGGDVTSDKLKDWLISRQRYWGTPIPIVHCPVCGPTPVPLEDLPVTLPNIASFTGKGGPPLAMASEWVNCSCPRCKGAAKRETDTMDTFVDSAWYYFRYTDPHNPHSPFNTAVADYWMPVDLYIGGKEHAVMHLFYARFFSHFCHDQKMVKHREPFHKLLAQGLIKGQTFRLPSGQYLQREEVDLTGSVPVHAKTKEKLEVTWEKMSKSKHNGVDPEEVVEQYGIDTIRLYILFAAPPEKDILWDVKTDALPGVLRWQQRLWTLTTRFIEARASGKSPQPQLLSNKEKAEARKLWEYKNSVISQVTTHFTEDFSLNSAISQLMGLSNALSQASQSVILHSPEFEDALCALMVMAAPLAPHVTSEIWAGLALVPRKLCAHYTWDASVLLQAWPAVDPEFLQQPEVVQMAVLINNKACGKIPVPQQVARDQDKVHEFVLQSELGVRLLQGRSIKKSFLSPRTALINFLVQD
Summary of the method: (§1)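 N-terminal His6-tagged LeuRS expressed in E. coli BL21(DE3), codon-optimized. 50 mM HEPES-KOH pH 8.0, 30 mM MgCl2, 30 mM KCl, 13 μM L-[14C]leucine, 15 μM tRNA (E. coli total; brewer's yeast for human cytoplasmic enzyme), 0.02% BSA, 1 mM DTT, 30 °C. Inhibitor preincubated 20 min, started with 4 mM ATP, TCA-quenched after 7 min, filtered, scintillation counted; four-parameter logistic IC50.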

[15] = target: T3, Leucine--tRNA ligase (Mycobacterium tuberculosis (strain ATCC 25618 / H37Rv), UniProt P9WFV1); assay: Inhibition of Mycobacterium tuberculosis H37Rv N-terminal 6His-tagged LeuRS expressed in Escherichia coli BL21(DE3) assessed as L-[14C]leucine incorporation in to Escherichia coli tRNA after 20 mins by liquid scintillation counting analysis; summary of the method: as §1
T3 sequence (P9WFV1 whole entry): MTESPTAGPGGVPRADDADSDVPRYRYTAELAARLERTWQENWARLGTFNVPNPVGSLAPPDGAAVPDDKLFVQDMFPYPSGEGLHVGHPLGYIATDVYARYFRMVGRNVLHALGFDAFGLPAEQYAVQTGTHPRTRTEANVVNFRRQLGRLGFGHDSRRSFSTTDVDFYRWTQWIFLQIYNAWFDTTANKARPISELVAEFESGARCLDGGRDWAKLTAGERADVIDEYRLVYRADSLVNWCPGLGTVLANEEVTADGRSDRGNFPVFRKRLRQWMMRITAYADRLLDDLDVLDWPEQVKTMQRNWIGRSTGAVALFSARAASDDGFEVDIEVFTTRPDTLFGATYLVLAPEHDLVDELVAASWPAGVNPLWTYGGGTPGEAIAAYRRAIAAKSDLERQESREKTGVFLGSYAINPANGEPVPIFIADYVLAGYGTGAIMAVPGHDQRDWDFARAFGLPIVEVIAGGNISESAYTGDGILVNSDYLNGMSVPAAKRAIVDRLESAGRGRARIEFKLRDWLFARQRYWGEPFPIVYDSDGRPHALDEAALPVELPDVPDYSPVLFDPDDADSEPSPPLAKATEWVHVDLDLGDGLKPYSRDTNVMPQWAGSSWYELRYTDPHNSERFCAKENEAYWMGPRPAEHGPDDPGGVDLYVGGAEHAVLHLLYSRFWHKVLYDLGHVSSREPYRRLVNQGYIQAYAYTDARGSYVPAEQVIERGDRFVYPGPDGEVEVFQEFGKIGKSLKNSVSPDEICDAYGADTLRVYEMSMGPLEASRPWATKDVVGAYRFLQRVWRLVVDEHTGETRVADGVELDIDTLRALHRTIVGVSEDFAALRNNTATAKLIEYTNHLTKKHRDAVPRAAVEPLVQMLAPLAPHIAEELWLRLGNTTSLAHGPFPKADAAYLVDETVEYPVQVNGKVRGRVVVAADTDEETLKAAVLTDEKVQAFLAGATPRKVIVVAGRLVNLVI

[16] = tested on: Mus musculus; assay: Dose normalized AUC (0 to 24 hrs) in CD-1 mouse at 5 mg/kg administered via oral gavage by LC-MS/MS analysis; format: ADME, organism-based; details: in vivo
[17] = Clearance in CD-1 mouse at 5 mg/kg, iv after 24 hrs by LC-MS/MS analysis; format: ADME, organism-based; details: in vivo
[18] = target: T1, Leucine--tRNA ligase, cytoplasmic; assay: Inhibition of human N-terminal 6His-tagged cytoplasmic LeuRS expressed in Escherichia coli BL21(DE3) assessed as […] after 20 mins by liquid scintillation counting analysis
[19] = Half life in CD-1 mouse at 5 mg/kg, iv after 24 hrs by LC-MS/MS analysis; format: ADME, organism-based; details: in vivo
[20] = Cmax in C57BL/6 mouse at 30 mg/kg administered as single dose via oral gavage measured up to 24 hrs by LC-MS/MS analysis; format: ADME, organism-based; set-up: dose 30 mg/kg, route oral; details: in vivo
[21] = AUC (0 to 24 hrs) in C57BL/6 mouse at 30 mg/kg administered as single dose via oral gavage by LC-MS/MS analysis; format: ADME, organism-based; set-up: time < 24 hr, dose 30 mg/kg, route oral; details: in vivo
[22] = AUC (0 to infinity) in C57BL/6 mouse at 30 mg/kg, iv administered as single dose measured up to 24 hrs by LC-MS/MS analysis; format: ADME, organism-based; set-up: dose 30 mg/kg, time infinity, route intravenous; details: in vivo
[23] = Half life in C57BL/6 mouse at 30 mg/kg, iv administered as single dose measured up to 24 hrs by LC-MS/MS analysis; format: ADME, organism-based; details: in vivo
[24] = Volume of distribution at steady state in C57BL/6 mouse at 30 mg/kg, iv administered as single dose measured up to 24 hrs by LC-MS/MS analysis; format: ADME, organism-based; details: in vivo, read-out: Vdss
Summary of the method: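 C57BL/6 female mice (18−20 g) got one intravenous dose in saline. Whole blood (15 μL) was taken by lateral tail-vein puncture from each of 3 mice at 5, 15 and 30 min and at 1, 2, 4, 8 and 24 h postdose, and drug concentrations were measured in peripheral blood.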

[25] = Tmax in C57BL/6 mouse at 30 mg/kg administered as single dose via oral gavage measured up to 24 hrs by LC-MS/MS analysis; format: ADME, organism-based; details: in vivo
Summary of the method: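 C57BL/6 female mice (18−20 g) got one oral gavage dose of 30 mg/kg in 1% methylcellulose. Peripheral whole blood was sampled from 15 min to 24 h postdose, n = 3 mice per time point, and drug concentrations were measured in blood.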

[26] = Clearance in C57BL/6 mouse at 30 mg/kg, iv administered as single dose measured up to 24 hrs by LC-MS/MS analysis; format: ADME, organism-based; details: in vivo
[27] = tested on: Mus musculus; assay: Dose normalized AUC (0 to infinity) in C57BL/6 mouse at 30 mg/kg, iv administered as single dose measured up to 24 hrs by LC-MS/MS analysis; format: ADME, organism-based; details: in vivo
[28] = Oral bioavailability in C57BL/6 mouse at 30 mg/kg administered as single dose via gavage measured up to 24 hrs by LC-MS/MS analysis; format: ADME, organism-based; details: in vivo
[29] = tested on: Mus musculus; assay: Dose normalized AUC (0 to 24 hrs) in C57BL/6 mouse at 30 mg/kg administered as single dose via oral gavage by LC-MS/MS analysis; format: ADME, organism-based; details: in vivo

## CC(=O)NC[C@H]1CN(c2ccc(N3CCOCC3)c(F)c2)C(=O)O1 [LINEZOLID]
[1]
  Activity: 3.9 log10CFU

## COc1ccc(Br)c2c1B(O)O[C@@H]2CN.Cl
[2]
  AUC(0-inf): 5840 ng·h/mL
[3]
  Vd: 2.5 L/kg
[4]
  pEC50: 4.13
[5]
  AUC(0-t) at 24 h: 4210 ng·h/mL
[6]
  ED99: 3.8 mg/kg
[7]
  bioavailability: 72%
[8]
  pEC50: 4.01
[9]
  Cmax: 980 ng/mL
[10]
  MIC: 0.1 µM
[11]
  Tmax: 0.25 h
[12]
  selectivity ratio: 970
[13]
  AUC/dose: 1.17 µg·h/mL/mg/kg
[14]
  pIC50: < 3.52
[15]
  pIC50: 7.13
[16]
  AUC/dose: 0.84 µg·h/mL
[17]
  clearance: 14.2 mL/min/kg
[18]
  pIC50: < 3.52
[19]
  half-life: 2.4 h

## Cl.NC[C@H]1OB(O)c2c3c(cc(Cl)c21)OCCO3
[20]
  Cmax: 6210 ng/mL
[4]
  pEC50: 4.16
[21]
  AUC(0-t) at 24 h: 37700 ng·h/mL
[22]
  AUC(0-inf): 76300 ng·h/mL
[23]
  half-life: 2.9 h
[24]
  Vd: 1.5 L/kg
[6]
  ED99: 70 mg/kg
[25]
  Tmax: 1 h
[8]
  pEC50: 4.08
[26]
  clearance: 6.6 mL/min/kg
[27]
  AUC/dose: 2.54 µg·h/mL/mg/kg
[10]
  MIC: 0.08 µM
[12]
  selectivity ratio: 1040
[15]
  pIC50: 7.34
[28]
  bioavailability: 50%
[29]
  AUC/dose: 1.26 µg·h/mL
[18]
  pIC50: 4.02
